# Rows were chosen to be rich in hits. Some 1.9% of all compounds tested hit in one or more screens of this group.
# PP5 primary = PP5 phosphatase inhibitors, primary screen, biochemical, fluorescence; actives 0.18% (n = 320,000); inhibition, % at 6.7 µM; purified PP5c, OMFP substrate fluorescence;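 active = inhibition above the campaign's mean inhibition across all tested compounds plus 3 SD, cut at about 9.5% in these data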;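 also: 0% = DMSO only and 100% = 100 µM cantharidin control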
# HIF act = HIF pathway transcriptional activators, primary screen, cell-based, U2OS HRE-luciferase, luminescence; U2OS HRE-luciferase reporter; normalized: DMSO 0%, desferrioxamine 100%; activation, % at 7.5 µM (by protocol); actives 0.32% (n = 300,000); AID 1910, 2009;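 active = mean activation of at least 10% of the iron chelator positive control signal, with at least half of replicates also reaching 10%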
# PP1 counter = PP1-alpha phosphatase inhibitors, primary screen, counter-screen for PP5 inhibitor project, biochemical, fluorescence, OMFP substrate, single point; actives 0.9% (n = 320,000); Serine/threonine-protein phosphatase PP1-alpha catalytic subunit (Homo sapiens), P62136; purified PP1alpha; inhibition, % at 6.7 µM;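 active = inhibition above the mean inhibition of all tested compounds plus 3 SD, computed separately for each screening campaign, cut at about 15% in these data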
# Target sequence (P62136 whole entry, looked up): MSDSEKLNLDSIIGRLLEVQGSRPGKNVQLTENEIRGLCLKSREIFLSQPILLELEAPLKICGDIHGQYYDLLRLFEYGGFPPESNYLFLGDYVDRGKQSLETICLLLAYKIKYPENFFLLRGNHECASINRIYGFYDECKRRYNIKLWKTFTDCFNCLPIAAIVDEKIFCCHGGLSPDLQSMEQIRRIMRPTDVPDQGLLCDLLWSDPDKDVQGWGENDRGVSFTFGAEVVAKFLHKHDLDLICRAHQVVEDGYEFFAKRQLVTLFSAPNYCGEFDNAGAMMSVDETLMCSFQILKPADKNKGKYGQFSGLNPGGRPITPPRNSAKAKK
# DNA FID counter-1 = compounds displacing fluorescent DNA intercalator, primary screen, artefact control for HCV NS3 helicase inhibitor project, biochemical, FID fluorescence; DNA fluorescent intercalator displacement; inhibition, % at 7.9 µM; actives 0.17% (n = 290,000); AID 1845, 2009;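 also: 0% = vehicle and 100% = reference compound; higher means more ethidium bromide displaced from hairpin DNA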
# NS3 helicase inh = inhibitors of HCV NS3 helicase, primary screen, biochemical, Cy5 molecular beacon fluorescence; actives 0.56% (n = 290,000); inhibition, % at 10.9 µM; NS3 helicase DNA unwinding;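 active = inhibition above the mean of all tested compounds plus 3 SD, set per campaign, cut at about 35% in these data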;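 also: 0% = DMSO wells and 100% = thioflavine S control wells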
#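 test system = hepatitis C virus NS3 helicase domain fragment enzyme | reagent = annealed dual-labelled DNA beacon duplex, ATP-started | times = 1 h at 25 °C | detection = Cy5 fluorescence, 0 and 60 min reads | read-out basis = percent inhibition from t60/t0 fluorescence ratio | control set = DMSO and thioflavine S | replication = one well per compound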
# NS3 helicase cf = HCV NS3 helicase inhibitors, retest, confirmation, biochemical, Cy5 molecular beacon fluorescence, triplicate; shares compounds with NS3 helicase inh; NS3 helicase DNA unwinding; inhibition, % at 10.9 µM; actives 31% (n = 1,600); AID 1943, 2009;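 active = inhibition above the mean of all tested compounds plus 3 SD, cutoff set per campaign, cut at about 36% in these data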
# DNA FID counter-2 = compounds displacing fluorescent DNA intercalator, artefact control for HCV NS3 helicase inhibitor project, biochemical, FID fluorescence, triplicate; shares compounds with NS3 helicase inh; actives 4% (n = 1,600); DNA fluorescent intercalator displacement; inhibition, % at 7.9 µM;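 also: 0% = vehicle and 100% = reference compound; higher means more displacement of ethidium bromide from the DNA hairpin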
# PP5 conf = PP5 phosphatase inhibitors, confirmation, biochemical, fluorescence, human. shares compounds with PP5 primary. Purified PP5, fluorogenic phosphatase substrate. inhibition, % at 6.7 µM. actives 22% (n = 460). AID 2331, 2010; in the data active = inhibition above about 9.5%
# PP1 inh counter = PP1 phosphatase inhibitors, counter-screen for PP5 inhibitor project, biochemical, fluorescence, triplicate; PP1 enzyme, fluorescent phosphatase substrate; shares compounds with PP5 primary; inhibition, % at 6.7 µM; actives 4% (n = 460); in the data active = inhibition above about 16%
# PP1 inh confirm = PP1 phosphatase inhibitors, confirmation, biochemical, fluorescence, OMFP substrate, triplicate | shares compounds with PP1 counter | purified PP1alpha | inhibition, % at 6.7 µM | actives 52% (n = 1,900);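 active = mean PP1 inhibition above a set limit taken from the earlier primary screen, cut at about 15% in these data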
# PP5 inh counter = PP5 phosphatase inhibition by PP1 hits, confirmation, counter-screen for PP1 inhibitor project, biochemical, fluorescence, triplicate | inhibition, % at 6.7 µM | purified PP5c, OMFP fluorescence | shares compounds with PP1 counter | actives 4% (n = 1,900);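 active = mean PP5 inhibition over triplicate wells above about 9.5% taken from the earlier PP1 screen, limit read from the data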
# * marks the source's active call; other numbers are inactive results; . = no result given. Rule as the data show it, unless noted: active = inhibition above about 37%; inactive = the rest.
SMILES,PP5 primary,HIF act,PP1 counter,DNA FID counter-1,NS3 helicase inh,PP1 inh confirm,PP5 inh counter,others
Ic1ccccc1CN[C@@H]1C2CCN(CC2)[C@@H]1C(c1ccccc1)c1ccccc1,1.4,.,0.7,.,.,.,.,
CCOC(=O)c1ccc(NC(=O)C2C3C=CC(O3)C2C(=O)O)cc1 (centres undefined),27.9*,1.7,8.2,10.2,8.6,.,.,PP5 conf=-2.8;PP1 inh counter=2.5
O=c1[nH]c(=S)[nH]c(O)c1N=Nc1cc(S(=O)(=O)Nc2ccc(Cl)cc2)ccc1Cl,2.3,.,20.9*,.,.,24.7*,1.7,
CC(=O)c1ccccc1NC(=O)C1C2CCC(O2)C1C(=O)O (centres undefined),71.1*,-0.4,72.4*,3.8,-0.8,33.3*,39.0*,
Cc1[nH]n(-c2ccccc2)c(=O)c1C(c1ccc([N+](=O)[O-])cc1)c1c(C)[nH]n(-c2ccccc2)c1=O,9.9*,-0.4,-1.0,-6.9,16.7,.,.,PP5 conf=16.1*;PP1 inh counter=9.5
O=P(O)(Oc1ccccc1)OC(c1ccccc1)C(F)(F)C(F)(F)F (centres undefined),-3.6,-0.7,0.5,-16.0,15.5,.,.,
Clc1ccc(Cn2ccnc2)cn1,-0.2,-0.5,6.3,1.7,21.2,.,.,
O=C1CN=C(c2ccccc2)c2ccccc2N1Cc1ccc(C(F)(F)F)cc1,12.8*,0.0,-0.8,-11.8,5.9,.,.,PP5 conf=-0.8;PP1 inh counter=0.4
COC(=O)C1=C(c2ccc(OC(F)(F)F)cc2)C[C@@H]2CC[C@H]1N2C(=O)N1CCCC1,2.4,.,1.3,.,.,.,.,
Nc1ncc([N+](=O)[O-])s1,0.5,.,-1.3,.,.,.,.,
CC(=O)Nc1ccccc1C(=O)OCC(=O)c1ccc2c(c1)OCCO2,0.6,1.9,-1.3,-6.8,5.3,.,.,
Nc1ccccc1Cl,0.9,.,-3.0,.,.,.,.,
N#C/C=C/C#N,0.3,.,-3.4,.,.,.,.,
CCOC(=O)c1cccc(NC(=O)c2c(O)[nH]c(=O)[nH]c2=O)c1,2.0,-1.4,18.7*,.,.,11.5,-2.4,
Clc1ccc(C(Cn2ccnc2)OCc2csc3c(Cl)cccc23)c(Cl)c1 (centres undefined),2.4,.,31.8*,.,.,29.3*,-1.1,
O=c1c2ccccc2nc(/C=C/c2ccc([N+](=O)[O-])o2)n1-c1ccc(O)cc1,.,-3.3,.,-7.5,9.9,.,.,
COC(=O)C1=C(c2ccc(OC)c(OC)c2)C[C@@H]2CC[C@H]1N2C(=O)NCCCOC(C)C,-1.8,.,-5.2,.,.,.,.,
Cc1ccccc1N1C(=O)/C(=C/c2ccco2)C(=O)NC1=S,3.9,-0.3,69.1*,7.7,81.1*,35.2*,1.9,NS3 helicase cf=83.0*;DNA FID counter-2=21.0
O=C1NC(=O)N(Cc2ccc(F)cc2)C(=O)/C1=C\C=C\c1ccco1,0.0,-1.0,20.6*,-10.0,41.4*,23.4*,-0.7,NS3 helicase cf=31.9;DNA FID counter-2=20.1
O=c1[nH]c(=O)n(CCC2=CCCCC2)c(O)c1/C=N/Nc1cccc2ccccc12,-0.3,-0.5,20.9*,-14.6,17.6,18.4*,1.7,
CCCCOC(=O)c1ccc(NC(=O)c2c(O)[nH]c(=O)[nH]c2=O)cc1,-0.7,2.8,8.9,.,.,.,.,
CCN(CC)c1ccc(/C=C2\C(=O)NC(=O)N(Cc3ccco3)C2=O)cc1,0.1,-0.3,-1.4,-20.4,16.6,.,.,
CCOC(=O)c1ccc(-[n+]2c(-c3ccccc3)cc(-c3ccccc3)cc2-c2ccccc2)cc1,1.1,2.6,7.0,.,.,.,.,
COC(=O)C1=C(c2c(C)noc2C)C[C@@H]2CC[C@H]1N2C(=O)NC1CCCCC1,-1.3,.,-4.8,.,.,.,.,
O=C(c1cc(C(=O)NCc2ccccc2)c(=O)n(Cc2ccccc2)c1)c1cc(Cl)ccc1O,3.5,0.3,18.3*,-6.1,25.9,16.3*,0.8,
SMILES,PP5 primary,HIF act,PP1 counter,DNA FID counter-1,NS3 helicase inh,PP1 inh confirm,PP5 inh counter,others
CC/C(=N\Nc1ccccc1)c1c(O)n(-c2ccc(OC)cc2)c(=O)[nH]c1=O,1.2,.,0.7,-3.7,4.6,.,.,
Cc1nc2ccccc2c(=O)n1-c1cc([N+](=O)[O-])cc([N+](=O)[O-])c1,-3.1,-0.2,-9.3,5.1,0.4,.,.,
COC1C(OC(=O)c2ccc(C)[nH]2)C(O)C(Oc2ccc3c(O)c(NC(=O)c4ccc(O)c(CC=C(C)C)c4)c(=O)oc3c2Cl)OC1(C)C (centres undefined),6.3,.,24.5*,11.6,29.5,16.8*,3.8,
CC1CC(NC(=O)C2C3CCC(O3)C2C(=O)O)CC(C)(C)C1 (centres undefined),79.4*,-0.1,79.7*,6.8,8.1,30.3*,47.8*,
Cc1cccc(-n2c(/C=C/c3ccc([N+](=O)[O-])o3)nc3ccccc3c2=O)c1,-0.1,0.0,-0.9,-19.8,61.4*,.,.,NS3 helicase cf=14.6;DNA FID counter-2=1.1
C/C=C(\C)C(=O)OC1C(C)=C2C(C1OC(=O)CCCCC)C(C)(OC(C)=O)CC(OC(=O)CCC)C1(O)C2OC(=O)C1(C)O (centres undefined),11.4*,2.8,6.1,.,.,.,.,PP5 conf=11.4*;PP1 inh counter=11.3
O=C(O)C1C2CCC(O2)C1C(=O)Nc1ccc(F)c(F)c1 (centres undefined),73.5*,-3.6,67.8*,2.7,-3.1,12.8,22.4*,
CC(N)C(=O)OC(C)(C)Cc1ccc(Cl)cc1 (centres undefined),-0.1,.,-2.4,.,.,.,.,
CCN(CC)C(=O)c1ccc2c(c1)C1C(Cl)C(Sc3ccccc3[N+](=O)[O-])CC1C(C(=O)O)N2 (centres undefined),1.1,-0.3,19.4*,12.5,18.4,1.8,2.3,
Clc1ccc(CCC(Cn2ccnc2)Sc2c(Cl)cccc2Cl)cc1 (centres undefined),4.6,.,33.8*,.,.,27.8*,-3.5,
Cc1ccc2c(c1Cl)NC(C(=O)O)C1CC(Sc3ccccc3[N+](=O)[O-])C(Cl)C21 (centres undefined),1.1,0.1,2.3,-5.2,13.5,.,.,
COC(=O)C1=C(c2ccc(F)cc2OCc2ccccc2)C[C@@H]2CC[C@H]1N2C(=O)N1CCC(O)CC1,2.2,.,-5.3,.,.,.,.,

# High-throughput results as filed in PubChem BioAssay.
